Results on twelve compounds are retold here after ChEMBL document CHEMBL2034886, “Anticancer and radiosensitizing evaluation of some new pyranothiazole-Schiff bases bearing the biologically active sulfonamide moiety” (Eur J Med Chem, 2012).

Assay [1] has as its system MCF7. Kind of assay: Cytotoxicity against 8 Gy irradiated human MCF7 cells assessed as surviving fraction at 10 uM after 1 hr by clonogenic assay (reference value: 0.927 +/- 0.02). In kind it is functional. Summed up: (§1)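 MCF7 cells were treated with compound at 10, 25, 50 or 100 combined with one 8 Gy dose of ¹³⁷Cs gamma radiation at 1 Gy/min. Surviving fraction was measured 1 h after irradiation and given as mean ± SE relative to control, analysed by one-way ANOVA. IC50 was derived by nonlinear regression curve fitting.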

For assay [2], the system named is MCF7. Kind of assay: Cytotoxicity against human MCF7 cells assessed as surviving fraction at 50 uM after 48 hrs by sulforhodamine B assay. It is filed as functional. Also on record: unit not given here. Summed up:
(§2)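 SRB assay on MCF7 breast cancer cells plated at 10^4 cells/well for 24 h before treatment. Compounds were dissolved in DMSO, diluted with saline and tested at 10, 25, 50 and 100 in triplicate wells for 48 h at 37 °C under 5% CO₂. Cells were fixed and stained 30 min with 0.4% SRB in 1% acetic acid, washed four times with acetic acid, and the dye was recovered in Tris-EDTA and read on an ELISA reader. IC50 was taken from the survival curve.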

In assay [3] the test system is MCF7. Kind of assay: Cytotoxicity against human MCF7 cells assessed as surviving fraction at 25 uM after 48 hrs by sulforhodamine B assay. It is filed as functional. Summed up: as §2
For assay [4], the system named is MCF7. Kind of assay: Cytotoxicity against 8 Gy irradiated human MCF7 cells assessed as surviving fraction at 100 uM after 1 hr by clonogenic assay (reference value: 0.927 +/- 0.02). In kind it is functional. The method in brief: as §1
Assay [5] relates to MCF7. The assay can be described thus: Cytotoxicity against 8 Gy irradiated human MCF7 cells assessed as surviving fraction at 50 uM after 1 hr by clonogenic assay (reference value: 0.927 +/- 0.02). It is filed as functional. Summed up:
as §1

In assay [6] the test system is MCF7. The assay can be described thus: Cytotoxicity against human MCF7 cells after 48 hrs by sulforhodamine B assay. In kind it is functional, cell-based. The following applies: MCF7, 48 h. Summed up: as §2
(In general: Sulforhodamine B stains cellular protein and so reports cell mass.)

The test system of assay [7] is MCF7. The assay can be described thus: Cytotoxicity against 8 Gy irradiated human MCF7 cells after 1 hr by clonogenic assay. The following applies: MCF7, light or radiation study. It is filed as functional, cell-based. The method in brief:
as §1

In assay [8] the test system is MCF7. Kind of assay: Cytotoxicity against human MCF7 cells assessed as surviving fraction at 100 uM after 48 hrs by sulforhodamine B assay. In kind it is functional. Summed up:
as §2

In assay [9] the test system is MCF7. Kind of assay: Cytotoxicity against 8 Gy irradiated human MCF7 cells assessed as surviving fraction at 25 uM after 1 hr by clonogenic assay (reference value: 0.927 +/- 0.02). It is filed as functional. The method in brief:
as §1

In assay [10] the test system is MCF7. Kind of assay: Cytotoxicity against human MCF7 cells assessed as surviving fraction at 10 uM after 48 hrs by sulforhodamine B assay. In kind it is functional. Summed up:
as §2

Assay [11] deals with MCF7. Kind of assay: Ratio of doxorubicin IC50 to compound IC50 for human MCF7 cells. In kind it is functional.

For `COc1ccc(C2C(C#N)=C(N)Oc3nc(Nc4ccc(S(N)(=O)=O)cc4)sc32)cc1` (stereo not drawn), the Activity in assay [1] is given as 0.618 fraction (unitless); in [2], 0.331; in assay [3], 55%; in [4], 0.201 fraction (of control); in assay [5] it was 0.171 fraction; in assay [8], 35%. Besides, the Activity was 0.346 fraction (of 1) in assay [9] and 0.81 fraction in [10]. The IC50 was determined as 27.5 µM in assay [6] and 14.8 µM in [7].
With `COc1ccc(C2C(C#N)=C(/N=C/c3ccccc3)Oc3nc(Nc4ccc(S(N)(=O)=O)cc4)sc32)cc1` (stereo not drawn), the Activity in assay [2] is listed as 0.307; in assay [3], 66.8%; in [8], 27.1%; in assay [10] it was 0.825 fraction. In addition, half-maximal inhibition in [6] (IC50) was put at 33.5 µM.
For `COc1ccc(C2C(C#N)=C(/N=C/c3ccccc3Cl)Oc3nc(Nc4ccc(S(N)(=O)=O)cc4)sc32)cc1` (stereo not drawn), the Activity is given as 0.453 fraction (unitless) in [1]; 0.36 in [2]; 32.3% in assay [3]; 0.119 fraction (of control) in assay [4]; 0.135 fraction in assay [5]; 46% in [8]. The Activity is given as 0.237 fraction (of 1) in [9] and 0.541 fraction in [10]. For the same compound, the “Ratio IC50” value in assay [11] was 3.1. Besides, the IC50 in [6] is 10.2 µM; in [7] it was 9.11 µM.
Take `COc1ccc(C2C(C#N)=C(/N=C/c3ccc(Cl)cc3)Oc3nc(Nc4ccc(S(N)(=O)=O)cc4)sc32)cc1` (stereo not drawn): the Activity is recorded as 0.311 fraction (unitless) in [1]; 0.355 in assay [2]; 25.1% in [3]; 0.201 fraction (of control) in assay [4]; 0.17 fraction in [5]; 29% in [8]. The results for the Activity in [9] and in assay [10] were 0.217 fraction (of 1) and 0.443 fraction, respectively. Moreover, the figures for the IC50 in [6] and in [7] were 9.55 µM and 8.72 µM, respectively.
`COc1ccc(C2C(C#N)=C(/N=C/c3cccc(Br)c3)Oc3nc(Nc4ccc(S(N)(=O)=O)cc4)sc32)cc1` (stereo not drawn): the Activity in [1] is 0.319 fraction (unitless); in assay [2], 0.371; in assay [3] it was 23.3%; in assay [4], 0.235 fraction (of control); in assay [5] it was 0.119 fraction; in [8] it was 30.9%. Further, the Activity in [9] is 0.211 fraction (of 1); in [10], 0.435 fraction. In addition, in assay [11], the Ratio IC50 worked out at 3.4. Besides, the figures for the IC50 in [6] and in assay [7] were 9.39 µM and 8.72 µM, respectively.
With `COc1ccc(C2C(C#N)=C(/N=C/c3ccc(F)cc3)Oc3nc(Nc4ccc(S(N)(=O)=O)cc4)sc32)cc1` (stereo not drawn), the Activity is 0.38 in assay [2], 55.1% in assay [3], 44.3% in assay [8] and 0.845 fraction in [10]. The compound further yielded an IC50 in [6] of 28.9 µM.
For `COc1ccc(C2C(C#N)=C(/N=C/c3ccc(Cl)cc3Cl)Oc3nc(Nc4ccc(S(N)(=O)=O)cc4)sc32)cc1` (stereo not drawn) the same measures were 0.377, 50.3%, 39.1%, 0.693 fraction and 23.5 µM.
As for `COc1ccc(C2C(C#N)=C(/N=C/c3ccc([N+](=O)[O-])cc3)Oc3nc(Nc4ccc(S(N)(=O)=O)cc4)sc32)cc1` (stereo not drawn), the Activity in assay [1] was 0.403 fraction (unitless); in [2], 0.313; in assay [3], 32.7%; in [4], 0.13 fraction (of control); in assay [5], 0.1 fraction; in assay [8], 38.1%. Moreover, the Activity in assay [9] is on record as 0.201 fraction (of 1); in [10] it was 0.48 fraction. The Ratio IC50 in assay [11] came to 3.3. Further, the IC50 in assay [6] worked out at 9.7 µM; in assay [7], 7.55 µM.
As to `COc1ccc(C2C(C#N)=C(/N=C/c3ccc(N(C)C)cc3)Oc3nc(Nc4ccc(S(N)(=O)=O)cc4)sc32)cc1` (stereo not drawn), the Activity in assay [2] is 0.347; in assay [3], 70.1%; in [8], 37.8%; in assay [10], 0.792 fraction. In addition, the IC50 in [6] worked out at 36.2 µM.
For `COc1ccc(C2C(C#N)=C(/N=C/C=C/c3ccccc3)Oc3nc(Nc4ccc(S(N)(=O)=O)cc4)sc32)cc1` (stereo not drawn) the same measures were 0.242, 60.1%, 37%, 0.828 fraction and 28.9 µM.
Turning to `COc1ccc(C2C(C#N)=C(/N=C/c3ccc(O)cc3)Oc3nc(Nc4ccc(S(N)(=O)=O)cc4)sc32)cc1` (stereo not drawn), the Activity came to 0.37 in assay [2], 63.8% in [3], 30.7% in assay [8] and 0.872 fraction in assay [10]. In assay [6], this compound gave an IC50 of 34.5 µM.
On to `COc1ccc(C2C(C#N)=C(/N=C/c3ccc4c(c3)OCO4)Oc3nc(Nc4ccc(S(N)(=O)=O)cc4)sc32)cc1` (stereo not drawn), for which the Activity in assay [2] is 0.419; in assay [3], 66%; in assay [8], 39.3%; in assay [10], 0.814 fraction. Further, the IC50 in assay [6] turned out to be 38.2 µM.

A word on the IC50: it is the concentration at which inhibition is half-maximal.
